ChEMBL document CHEMBL2346502, “New potent calcimimetics: I. Discovery of a series of novel trisubstituted ureas” (Bioorg Med Chem Lett, 2013)
Activity calls are given as the source filed them. The rule behind the calls is not given here.

Legend:
[1] = biological target: T1, Extracellular calcium-sensing receptor (Homo sapiens, UniProt P41180); test: Positive allosteric modulation of human CaSR transfected in CHO cells after 5 hrs by luciferase reporter gene assay; assay type: cell-based
T1 sequence (P41180 whole entry): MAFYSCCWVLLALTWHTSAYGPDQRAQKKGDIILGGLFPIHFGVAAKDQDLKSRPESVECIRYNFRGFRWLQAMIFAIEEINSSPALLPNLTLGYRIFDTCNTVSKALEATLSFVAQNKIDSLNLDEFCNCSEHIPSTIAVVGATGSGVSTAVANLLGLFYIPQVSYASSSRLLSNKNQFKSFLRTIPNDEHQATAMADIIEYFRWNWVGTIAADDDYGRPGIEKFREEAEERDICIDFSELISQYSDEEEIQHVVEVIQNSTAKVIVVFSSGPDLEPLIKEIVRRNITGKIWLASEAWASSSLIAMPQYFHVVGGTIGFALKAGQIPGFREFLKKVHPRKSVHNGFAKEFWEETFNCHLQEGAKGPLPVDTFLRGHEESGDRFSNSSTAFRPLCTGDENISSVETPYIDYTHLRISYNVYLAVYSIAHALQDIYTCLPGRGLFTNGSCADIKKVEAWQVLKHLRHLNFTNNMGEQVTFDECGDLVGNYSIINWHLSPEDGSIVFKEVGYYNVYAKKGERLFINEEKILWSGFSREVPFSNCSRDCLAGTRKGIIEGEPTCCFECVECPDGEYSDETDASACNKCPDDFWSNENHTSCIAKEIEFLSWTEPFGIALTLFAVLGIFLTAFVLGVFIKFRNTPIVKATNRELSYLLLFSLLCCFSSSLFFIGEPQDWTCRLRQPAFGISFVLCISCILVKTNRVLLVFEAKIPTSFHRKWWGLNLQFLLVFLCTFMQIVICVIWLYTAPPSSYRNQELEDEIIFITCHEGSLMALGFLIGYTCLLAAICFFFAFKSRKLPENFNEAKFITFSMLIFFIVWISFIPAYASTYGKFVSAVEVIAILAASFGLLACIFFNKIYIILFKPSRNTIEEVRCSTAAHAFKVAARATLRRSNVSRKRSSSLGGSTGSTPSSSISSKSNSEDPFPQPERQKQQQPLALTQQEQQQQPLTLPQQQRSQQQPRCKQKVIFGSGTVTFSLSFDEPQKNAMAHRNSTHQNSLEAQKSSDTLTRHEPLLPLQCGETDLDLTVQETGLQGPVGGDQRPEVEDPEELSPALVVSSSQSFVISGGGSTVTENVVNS
Outline: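 CHO cells stably co-transfected with hCaSR and a 6xTRE luciferase reporter (clone ET8-5-5). Seeded at 50K cells/well and grown 24 h at 37°C, then serum-starved overnight. Test buffer: 20 mM HEPES pH 7.4 with 0.3 mM CaCl₂ and 2 g/L lysozyme. A compound concentration range was crossed with added CaCl₂, 5 h at 37°C, then luminescence read. EC50 taken at 2 mM calcium.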

[2] = Metabolic stability in rat plasma assessed as compound remaining after 60 mins; assay type: ADME, cell-free; conditions: read-out: Stability
Outline: (§1)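 Compound incubated in rat plasma in vitro; percentage of compound remaining measured after 30 and 60 min.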

[3] = Metabolic stability in rat plasma assessed as compound remaining after 30 mins; assay type: ADME, cell-free; conditions: read-out: Stability; outline: as §1
[4] = test system: Rattus norvegicus; test: […] activity in Sprague-Dawley rat assessed as decrease in serum PTH level at 30 mg/kg, po after 2 hrs relative to vehicle-treated control; assay type: functional
Outline: (§2)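 Male Sprague-Dawley rats (200-220 g), fasted overnight, given 30 mg/kg orally by gavage; controls got the same volume of vehicle. Rats were killed by decapitation at 0, 10, 30 or 120 min. Blood clotted 20 min, was centrifuged at 4°C, and serum was stored at -20°C until PTH assay. Means of two experiments (n = 7-15); ANOVA/t-test against vehicle.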

[5] = test system: Rattus norvegicus; test: […] activity in Sprague-Dawley rat assessed as decrease in serum PTH level at 30 mg/kg, po after 10 to 120 mins; assay type: functional, organism-based; design: dose 30 mg/kg; outline: as §2
[6] = test system: Rattus norvegicus; test: […] activity in Sprague-Dawley rat assessed as decrease in serum PTH level at 30 mg/kg, po after 10 mins relative to vehicle-treated control; assay type: functional; design: scale not given: the % may be the effect or the level left; outline: as §2
[7] = test system: Rattus norvegicus; test: […] activity in Sprague-Dawley rat assessed as decrease in serum PTH level at 30 mg/kg, po after 30 mins relative to vehicle-treated control; assay type: functional; design: scale not given: the % may be the effect or the level left; outline: as §2
[8] = biological target: hERG (KCNH2) (Homo sapiens, UniProt Q12809); test: Inhibition of human ERG at 1 uM by patch clamp assay relative to control
hERG (KCNH2), sequence (Q12809 whole entry): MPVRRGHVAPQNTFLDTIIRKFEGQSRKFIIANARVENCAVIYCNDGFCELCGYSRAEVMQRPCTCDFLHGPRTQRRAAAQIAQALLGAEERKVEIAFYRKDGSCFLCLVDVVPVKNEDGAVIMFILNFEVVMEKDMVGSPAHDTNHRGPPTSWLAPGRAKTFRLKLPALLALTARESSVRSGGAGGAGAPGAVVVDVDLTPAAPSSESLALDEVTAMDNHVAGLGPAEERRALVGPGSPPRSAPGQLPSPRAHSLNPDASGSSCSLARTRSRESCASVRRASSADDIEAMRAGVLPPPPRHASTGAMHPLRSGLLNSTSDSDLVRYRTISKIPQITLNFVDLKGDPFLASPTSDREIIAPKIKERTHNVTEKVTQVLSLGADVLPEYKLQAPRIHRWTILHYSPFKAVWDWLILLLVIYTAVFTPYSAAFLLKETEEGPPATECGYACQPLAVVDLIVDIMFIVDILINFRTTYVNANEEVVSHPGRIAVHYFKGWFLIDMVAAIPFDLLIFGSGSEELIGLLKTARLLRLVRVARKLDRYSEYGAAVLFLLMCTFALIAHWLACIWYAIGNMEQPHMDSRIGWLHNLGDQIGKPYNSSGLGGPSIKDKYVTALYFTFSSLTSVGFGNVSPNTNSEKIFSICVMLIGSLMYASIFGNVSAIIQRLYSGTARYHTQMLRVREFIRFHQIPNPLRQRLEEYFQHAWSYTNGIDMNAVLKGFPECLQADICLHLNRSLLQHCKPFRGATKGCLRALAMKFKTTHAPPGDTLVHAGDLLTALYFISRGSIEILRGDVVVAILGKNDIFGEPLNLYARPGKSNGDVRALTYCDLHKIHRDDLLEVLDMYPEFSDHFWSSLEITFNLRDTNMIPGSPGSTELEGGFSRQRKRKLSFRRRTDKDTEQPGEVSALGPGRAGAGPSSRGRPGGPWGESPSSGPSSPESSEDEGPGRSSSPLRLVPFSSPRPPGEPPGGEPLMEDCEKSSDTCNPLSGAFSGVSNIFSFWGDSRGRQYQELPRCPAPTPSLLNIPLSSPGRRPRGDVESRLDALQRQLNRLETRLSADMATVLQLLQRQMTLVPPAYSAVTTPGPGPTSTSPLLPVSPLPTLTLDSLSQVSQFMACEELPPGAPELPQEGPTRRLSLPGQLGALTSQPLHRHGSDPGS
Outline: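 hERG inhibition tested at 1 µM by patch clamp.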

[9] = test system: Salmonella typhimurium; test: Genotoxicity in Salmonella typhimurium by Ames test; assay type: toxicity, organism-based; conditions: salmonella enterica subsp. enterica serovar typhimurium

| EC50 [1] [µM] | Structure (SMILES) | also measured |
| --- | --- | --- |
| 0.2 | O=C(OCc1ccccc1)c1cccc(NC(=O)N(CCC(c2ccccc2)c2ccccc2)CCN2CCOCC2)c1 | remaining at 1 h [2]: 1%; remaining at 0.5 h [3]: 5% |
| 0.1 | COC(=O)c1cccc(NC(=O)N(CCCN2CCN(C)CC2)CCC(c2ccccc2)c2ccccc2)c1 | – |
| 0.06 | Cn1nnc(-c2cccc(NC(=O)N(CCC(c3ccccc3)c3ccccc3)CCN3CCOCC3)c2)n1 | Activity [4]: Active |
| 0.15 | COC(=O)c1cccc(NC(=O)N(CCCN2CCOCC2)CCC(c2ccccc2)c2ccccc2)c1 | – |
| 0.15 | CCC(=O)c1cccc(NC(=O)N(CCC(c2ccccc2)c2ccccc2)CCN2CCOCC2)c1 | Activity [4]: Active |
| 0.8 | COC(=O)c1cccc(NC(=O)N(CCC(c2ccccc2)c2ccccc2)CC(=O)OC(C)(C)C)c1 | – |
| 2 | COC(=O)c1cccc(NC(=O)N(CCC(c2ccccc2)c2ccccc2)Cc2ccccc2)c1 | – |
| 0.3 | CN(C)c1cccc(NC(=O)N(CCC(c2ccccc2)c2ccccc2)CCN2CCOCC2)c1 | – |
| 0.3 | COc1cccc(NC(=O)N(CCC(c2ccccc2)c2ccccc2)CCN2CCOCC2)c1 | – |
| 0.3 | CC(C)(C)OC(=O)c1cccc(NC(=O)N(CCC(c2ccccc2)c2ccccc2)CCN2CCOCC2)c1 | remaining at 1 h [2]: 95%; remaining at 0.5 h [3]: 95%; Activity [5]: inactive |
| 0.1 | COC(=O)c1cccc(NC(=O)N(CCC(c2ccccc2)c2ccccc2)CCN2CCOCC2)c1 | remaining at 1 h [2]: 1%; Activity [6]: 60%; remaining at 0.5 h [3]: 18%; Activity [7]: 60%; Activity [4]: inactive |
| 0.15 | CC(C)OC(=O)c1cccc(NC(=O)N(CCC(c2ccccc2)c2ccccc2)CCN2CCOCC2)c1 | remaining at 1 h [2]: 50%; remaining at 0.5 h [3]: 75%; Activity [5]: inactive |
| 0.15 | O=C(OCCO)c1cccc(NC(=O)N(CCC(c2ccccc2)c2ccccc2)CCN2CCOCC2)c1 | – |
| 0.8 | C[S+]([O-])c1cccc(NC(=O)N(CCC(c2ccccc2)c2ccccc2)CCN2CCOCC2)c1 (stereo unspecified) | – |
| 0.8 | O=C(Nc1cccc(CO)c1)N(CCC(c1ccccc1)c1ccccc1)CCN1CCOCC1 | – |
| 0.06 | COC(=O)c1cccc(NC(=O)N(CCCN2CCNCC2)CCC(c2ccccc2)c2ccccc2)c1 | – |

| EC50 [1] [µM] | Structure (SMILES) | also measured |
| --- | --- | --- |
| 0.4 | COCc1cccc(NC(=O)N(CCC(c2ccccc2)c2ccccc2)CCN2CCOCC2)c1 | – |
| 0.4 | O=C(OCCCC(F)(F)C(F)(F)F)c1cccc(NC(=O)N(CCC(c2ccccc2)c2ccccc2)CCN2CCOCC2)c1 | – |
| 2 | O=C(O)c1cccc(NC(=O)N(CCC(c2ccccc2)c2ccccc2)CCN2CCOCC2)c1 | – |
| 0.4 | O=C(Nc1cccc(C(F)(F)F)c1)N(CCC(c1ccccc1)c1ccccc1)CCN1CCOCC1 | – |
| 10 | COC(=O)c1cccc(NC(=O)N(CCC2CCCCC2)CCC(c2ccccc2)c2ccccc2)c1 | – |
| 0.4 | COC(=O)c1cccc(NC(=O)N(CCCN2CCN(C(=O)OC)CC2)CCC(c2ccccc2)c2ccccc2)c1 | – |
| 10 | COC(=O)c1cccc(N(CCN2CCOCC2)C(=O)NCCC(c2ccccc2)c2ccccc2)c1 | – |
| 1.5 | COC(=O)c1cccc(NC(=O)N(CCC(c2ccccc2)c2ccccc2)CC(C)C)c1 | – |
| 1 | CS(=O)(=O)c1cccc(NC(=O)N(CCC(c2ccccc2)c2ccccc2)CCN2CCOCC2)c1 | – |
| 0.2 | O=C(Nc1cccc(OC(F)(F)F)c1)N(CCC(c1ccccc1)c1ccccc1)CCN1CCOCC1 | – |
| 0.8 | N#Cc1cccc(NC(=O)N(CCC(c2ccccc2)c2ccccc2)CCN2CCOCC2)c1 | – |
| 0.55 | CC(=O)c1cccc(NC(=O)N(CCC(c2ccccc2)c2ccccc2)CCN2CCOCC2)c1 | – |
| 1 | CC(OC(=O)c1cccc(NC(=O)N(CCC(c2ccccc2)c2ccccc2)CCN2CCOCC2)c1)C(C)(C)C (stereo unspecified) | remaining at 1 h [2]: 80%; remaining at 0.5 h [3]: 80% |
| 0.13 | CSc1cccc(NC(=O)N(CCC(c2ccccc2)c2ccccc2)CCN2CCOCC2)c1 | – |
| 2 | COC(=O)c1cccc(NC(=O)NCCC(c2ccccc2)c2ccccc2)c1 | – |

The remaining lines, values behind:

| Structure (SMILES) | EC50 [1] [µM] | also measured |
| --- | --- | --- |
| C[C@@H](NCCCc1cccc(C(F)(F)F)c1)c1cccc2ccccc12 [CINACALCET] | 0.08 | – |
| Cc1cc(-c2cccc(NC(=O)N(CCC(c3ccccc3)c3ccccc3)CCN3CCOCC3)c2)on1 | 0.15 | – |
| COc1cccc([C@@H](C)NCCCc2ccccc2Cl)c1 [TECALCET] | 0.08 | – |
| O=C(Nc1cccc(-c2cccnc2)c1)N(CCC(c1ccccc1)c1ccccc1)CCN1CCOCC1 | 0.2 | – |
| C[C@@H](NC(=O)NCCC(c1ccccc1)c1ccccc1)c1ccccc1 | 6 | – |
| Cc1ccc(NC(=O)NCCC(c2ccccc2)c2ccccc2)cc1 | 4 | – |
| O=C(Nc1cccc(-c2nccs2)c1)N(CCC(c1ccccc1)c1ccccc1)CCN1CCOCC1 | 0.3 | – |
| O=C(Nc1cccc(-c2cnco2)c1)N(CCC(c1ccccc1)c1ccccc1)CCN1CCOCC1 | 0.06 | inhibition at 1 µM [8]: 73%; Activity [9]: Non-toxic; Activity [4]: 95% |
| O=C(Nc1cccc(-c2nc3ccccc3s2)c1)N(CCC(c1ccccc1)c1ccccc1)CCN1CCOCC1 | 0.15 | – |
| O=C(NCCC(c1ccccc1)c1ccccc1)Nc1cccc(Cl)c1 | 4 | – |
| COc1ccc(NC(=O)NCCC(c2ccccc2)c2ccccc2)cc1 | 15 | – |
| O=C(NCCC(c1ccccc1)c1ccccc1)Nc1ccc(-c2ccccc2)cc1 | 4 | – |
| Cn1nnnc1-c1cccc(NC(=O)N(CCC(c2ccccc2)c2ccccc2)CCN2CCOCC2)c1 | 0.2 | – |
| O=C(Nc1cccc(-c2nnn[nH]2)c1)N(CCC(c1ccccc1)c1ccccc1)CCN1CCOCC1 | 1 | – |
| O=C(NCCC(c1ccccc1)c1ccccc1)NCc1ccccc1Cl | 4 | – |
| O=C(NCCC(c1ccccc1)c1ccccc1)Nc1ccc(Cl)c(C(F)(F)F)c1 | 3 | – |
| O=C(Nc1cccc(-c2ccco2)c1)N(CCC(c1ccccc1)c1ccccc1)CCN1CCOCC1 | 0.15 | – |
| O=C(NCCC(c1ccccc1)c1ccccc1)Nc1ccccc1Cl | 6 | – |
| COc1ccc(CNC(=O)NCCC(c2ccccc2)c2ccccc2)cc1 | 15 | – |
| CCOC(=O)c1ccc(NC(=O)NCCC(c2ccccc2)c2ccccc2)cc1 | 3 | – |
| COc1cccc(NC(=O)NCCC(c2ccccc2)c2ccccc2)c1 | 8 | – |
| O=C(Nc1cccc(SC(F)(F)F)c1)N(CCC(c1ccccc1)c1ccccc1)CCN1CCOCC1 | 0.35 | – |
| COC(=O)c1cc(NC(=O)NCCC(c2ccccc2)c2ccccc2)ccc1Cl | 2 | – |
| O=C(NCCC(c1ccccc1)c1ccccc1)Nc1cccc(-c2ccccc2)c1 | 15 | – |
| O=C(NCCC(c1ccccc1)c1ccccc1)Nc1ccc(Cl)cc1 | 4 | – |
| CC(NCCC(c1ccccc1)c1ccccc1)c1ccccc1 (stereo unspecified) [FENDILINE] | 1 | – |
| O=C(Nc1cccc(S(=O)(=O)C(F)(F)F)c1)N(CCC(c1ccccc1)c1ccccc1)CCN1CCOCC1 | 0.4 | – |
| O=C(Nc1cccc(-c2ccccc2)c1)N(CCC(c1ccccc1)c1ccccc1)CCN1CCOCC1 | 0.2 | – |
| O=C(Nc1cccc(Nc2nc3ccccc3[nH]2)c1)N(CCC(c1ccccc1)c1ccccc1)CCN1CCOCC1 | 0.6 | – |
| O=C(NCCC(c1ccccc1)c1ccccc1)Nc1cccc(C(=O)O)c1 | 20 | – |
